Experimental data taken from ChEMBL document CHEMBL1155998, “Design and synthesis of piperazinylpyrimidinones as novel selective 5-HT(2C) agonists” (Bioorg Med Chem Lett, 2009).

Assays:
[1] = molecular target: T1, 5-hydroxytryptamine receptor 2C (Homo sapiens) (UniProt P28335); experiment: Agonist activity at human recombinant 5HT2C receptor transfected in CHO K1 cells assessed as calcium mobilisation at 10 uM by FLIPR assay relative to serotonin; type: functional, cell-based
T1 sequence (whole entry): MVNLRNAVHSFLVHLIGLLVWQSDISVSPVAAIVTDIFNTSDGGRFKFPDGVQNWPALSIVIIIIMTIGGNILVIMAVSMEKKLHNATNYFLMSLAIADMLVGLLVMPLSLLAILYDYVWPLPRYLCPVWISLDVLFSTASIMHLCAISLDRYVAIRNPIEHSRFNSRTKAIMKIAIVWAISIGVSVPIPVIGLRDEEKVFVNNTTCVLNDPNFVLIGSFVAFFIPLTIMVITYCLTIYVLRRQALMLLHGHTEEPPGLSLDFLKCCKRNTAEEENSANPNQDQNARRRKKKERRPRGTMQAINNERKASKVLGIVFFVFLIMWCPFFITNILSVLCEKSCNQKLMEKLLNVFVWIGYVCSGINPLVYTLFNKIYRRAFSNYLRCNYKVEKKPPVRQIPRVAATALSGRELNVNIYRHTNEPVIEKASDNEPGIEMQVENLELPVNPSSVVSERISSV
Outline: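 Recombinant CHO K1 cells stably expressing the human 5-HT2C receptor; agonist-induced calcium mobilisation read as a fluorescence signal on FLIPR. Potency reported as EC50 and efficacy as Emax (%).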

[2] = molecular target: T2, 5-hydroxytryptamine receptor 2C (Homo sapiens, UniProt P28335); experiment: Agonist activity at human recombinant 5HT2C receptor expressed in CHO K1 cells assessed as calcium mobilisation by FLIPR assay; type: functional, cell-based
T2 sequence (P28335 whole entry): T1 sequence (whole entry)
Outline: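 Recombinant CHO K1 cells expressing the human 5-HT2C receptor. Agonism was read as a fluorescent calcium mobilisation signal in a FLIPR assay. Values were reported as EC50 and Emax (%).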

[3] = Intrinsic clearance in human liver microsomes; type: ADME, Microsome
[4] = Lipophilicity, log Dof the compound at pH 7.4; type: physicochemical; details: buffer
MDR1 (human) = experiment: Efflux ratio, permeability from basolateral to apical over apical to basolateral side in MDCK cells expressing human MDR1 gene; type: ADME, cell-based, Canis lupus familiaris; details: dog
[5] = molecular target: T3, 5-hydroxytryptamine receptor 2A (Homo sapiens, UniProt P28223); experiment: Agonist activity at human recombinant 5HT2A receptor transfected in CHO K1 cells assessed as calcium mobilisation at 10 uM by FLIPR assay; type: functional, cell-based
Outline: (§1)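 Recombinant cell-based systems expressing the human 5-HT2A or 5-HT2B receptor. Agonist response was read as calcium mobilisation by FLIPR, with test compound at 10 μM. Results were reported as % agonism.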

[6] = molecular target: T4, 5-hydroxytryptamine receptor 2B (Homo sapiens, UniProt P41595); experiment: Agonist activity at human recombinant 5HT2B receptor transfected in CHO K1 cells assessed as calcium mobilisation at 10 uM by FLIPR assay; type: functional, cell-based; outline: as §1
[7] = molecular target: 5-hydroxytryptamine receptor 4 (Homo sapiens) (UniProt Q13639); experiment: Binding affinity to 5HT4E receptor
Canis familiaris [8] = experiment: Free plasma concentration in iv dosed dog; type: ADME, organism-based, Canis lupus familiaris; details: in vivo
Outline: (§2)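 Anaesthetised dogs, two animals, in a urethral function model. Compound was given by intravenous infusion. Peak urethral pressure was recorded as % increase, alongside measured free plasma concentrations.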

[9] = Ratio of drug level in CSF to free plasma in iv dosed dog; type: ADME, organism-based, Canis lupus familiaris; details: in vivo
[10] = molecular target: Voltage-gated inwardly rectifying potassium channel KCNH2 (Homo sapiens, UniProt Q12809); experiment: Binding affinity to human ERG
[11] = molecular target: T3, 5-hydroxytryptamine receptor 2A; experiment: Agonist activity at human recombinant 5HT2A receptor transfected in CHO K1 cells assessed as calcium mobilisation by FLIPR assay; type: functional, cell-based
Canis familiaris [12] = experiment: Increase of urethral pressure in iv dosed dog; type: functional, Canis lupus familiaris, Urethra; outline: as §2
[13] = molecular target: Muscarinic acetylcholine receptor M3 (Homo sapiens) (UniProt P20309); experiment: Binding affinity to M3 receptor
[14] = molecular target: Beta-2 adrenergic receptor (Homo sapiens) (UniProt P07550); experiment: Binding affinity to beta2 receptor
[15] = molecular target: D(3) dopamine receptor (Homo sapiens) (UniProt P35462); experiment: Binding affinity to dopamine D3 receptor
[16] = molecular target: T4, 5-hydroxytryptamine receptor 2B; experiment: Agonist activity at human recombinant 5HT2B receptor transfected in CHO K1 cells assessed as calcium mobilisation by FLIPR assay; type: functional, cell-based
[17] = Binding affinity to calcium ion channel at L-verapamil site
[18] = molecular target: 5-hydroxytryptamine receptor 1B (Homo sapiens) (UniProt P28222); experiment: Binding affinity to 5HT1B receptor
5-hydroxytryptamine receptor 1B (Homo sapiens), sequence (P28222 whole entry): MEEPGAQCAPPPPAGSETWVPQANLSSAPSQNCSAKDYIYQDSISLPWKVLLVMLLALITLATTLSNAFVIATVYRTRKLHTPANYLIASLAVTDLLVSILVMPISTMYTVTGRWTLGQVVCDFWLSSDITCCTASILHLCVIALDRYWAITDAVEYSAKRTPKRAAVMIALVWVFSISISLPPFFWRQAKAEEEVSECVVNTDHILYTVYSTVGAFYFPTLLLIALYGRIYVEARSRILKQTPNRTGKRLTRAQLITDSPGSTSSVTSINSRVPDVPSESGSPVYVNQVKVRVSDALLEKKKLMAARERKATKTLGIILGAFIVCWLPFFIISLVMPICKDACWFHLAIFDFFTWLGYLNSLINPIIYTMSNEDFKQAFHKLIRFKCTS

T4 sequence (P41595 whole entry): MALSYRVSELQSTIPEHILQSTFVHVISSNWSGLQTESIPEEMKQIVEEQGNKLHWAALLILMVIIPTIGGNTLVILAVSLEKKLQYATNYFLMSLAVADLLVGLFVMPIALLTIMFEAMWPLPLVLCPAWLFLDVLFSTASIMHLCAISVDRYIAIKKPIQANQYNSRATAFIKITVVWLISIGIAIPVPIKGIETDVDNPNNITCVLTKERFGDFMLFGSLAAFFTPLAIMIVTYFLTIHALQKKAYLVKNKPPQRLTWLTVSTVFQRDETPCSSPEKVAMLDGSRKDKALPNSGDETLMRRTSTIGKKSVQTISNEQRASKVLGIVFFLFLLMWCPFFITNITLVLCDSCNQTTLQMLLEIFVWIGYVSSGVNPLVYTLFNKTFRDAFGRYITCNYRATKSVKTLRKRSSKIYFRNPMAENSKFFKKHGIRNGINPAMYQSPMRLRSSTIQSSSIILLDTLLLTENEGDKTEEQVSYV
T3 sequence (P28223 whole entry): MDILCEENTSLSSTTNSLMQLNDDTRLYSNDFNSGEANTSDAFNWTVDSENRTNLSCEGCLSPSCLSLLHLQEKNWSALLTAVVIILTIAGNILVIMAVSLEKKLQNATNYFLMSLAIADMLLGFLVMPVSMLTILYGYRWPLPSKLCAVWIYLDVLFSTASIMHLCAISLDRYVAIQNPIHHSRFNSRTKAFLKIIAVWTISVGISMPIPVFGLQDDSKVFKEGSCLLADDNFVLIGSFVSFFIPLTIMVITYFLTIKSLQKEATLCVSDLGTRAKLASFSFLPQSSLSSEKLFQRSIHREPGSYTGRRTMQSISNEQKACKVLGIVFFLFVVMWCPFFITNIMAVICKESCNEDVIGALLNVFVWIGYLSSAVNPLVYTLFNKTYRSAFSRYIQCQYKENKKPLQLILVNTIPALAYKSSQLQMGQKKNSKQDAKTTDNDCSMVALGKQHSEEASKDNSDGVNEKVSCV
Voltage-gated inwardly rectifying potassium channel KCNH2, sequence (Q12809 whole entry): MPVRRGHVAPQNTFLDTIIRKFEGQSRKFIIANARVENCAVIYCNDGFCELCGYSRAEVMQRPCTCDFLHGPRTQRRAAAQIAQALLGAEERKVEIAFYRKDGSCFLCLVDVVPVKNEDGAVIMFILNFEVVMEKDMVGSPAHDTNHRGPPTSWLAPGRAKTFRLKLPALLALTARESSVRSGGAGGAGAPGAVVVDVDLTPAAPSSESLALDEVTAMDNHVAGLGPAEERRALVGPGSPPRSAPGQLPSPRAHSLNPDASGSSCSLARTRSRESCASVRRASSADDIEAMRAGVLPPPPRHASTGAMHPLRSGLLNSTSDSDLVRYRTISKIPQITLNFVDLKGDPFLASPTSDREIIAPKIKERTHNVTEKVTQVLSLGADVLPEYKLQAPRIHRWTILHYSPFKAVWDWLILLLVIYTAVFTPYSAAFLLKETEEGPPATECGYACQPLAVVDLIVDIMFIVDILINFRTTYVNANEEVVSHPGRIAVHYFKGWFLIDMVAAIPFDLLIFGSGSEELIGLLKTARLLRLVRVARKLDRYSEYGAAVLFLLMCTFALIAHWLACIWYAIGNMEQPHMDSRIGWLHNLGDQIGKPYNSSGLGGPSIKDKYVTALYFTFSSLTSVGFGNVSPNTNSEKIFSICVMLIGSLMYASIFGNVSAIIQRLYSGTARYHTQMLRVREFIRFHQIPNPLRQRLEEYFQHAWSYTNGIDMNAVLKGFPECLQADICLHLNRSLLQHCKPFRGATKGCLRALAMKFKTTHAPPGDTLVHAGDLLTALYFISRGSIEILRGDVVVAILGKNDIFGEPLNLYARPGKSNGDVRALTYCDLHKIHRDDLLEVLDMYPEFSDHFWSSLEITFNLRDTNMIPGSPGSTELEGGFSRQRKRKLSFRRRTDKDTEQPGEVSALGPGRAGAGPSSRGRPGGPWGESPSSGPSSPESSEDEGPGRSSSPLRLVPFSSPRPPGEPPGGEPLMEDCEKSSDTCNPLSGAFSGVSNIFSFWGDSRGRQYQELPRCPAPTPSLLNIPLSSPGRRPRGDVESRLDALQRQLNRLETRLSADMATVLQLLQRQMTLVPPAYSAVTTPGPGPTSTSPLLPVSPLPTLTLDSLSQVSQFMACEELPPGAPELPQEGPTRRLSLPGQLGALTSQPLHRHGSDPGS
Beta-2 adrenergic receptor (Homo sapiens), sequence (P07550 whole entry, looked up): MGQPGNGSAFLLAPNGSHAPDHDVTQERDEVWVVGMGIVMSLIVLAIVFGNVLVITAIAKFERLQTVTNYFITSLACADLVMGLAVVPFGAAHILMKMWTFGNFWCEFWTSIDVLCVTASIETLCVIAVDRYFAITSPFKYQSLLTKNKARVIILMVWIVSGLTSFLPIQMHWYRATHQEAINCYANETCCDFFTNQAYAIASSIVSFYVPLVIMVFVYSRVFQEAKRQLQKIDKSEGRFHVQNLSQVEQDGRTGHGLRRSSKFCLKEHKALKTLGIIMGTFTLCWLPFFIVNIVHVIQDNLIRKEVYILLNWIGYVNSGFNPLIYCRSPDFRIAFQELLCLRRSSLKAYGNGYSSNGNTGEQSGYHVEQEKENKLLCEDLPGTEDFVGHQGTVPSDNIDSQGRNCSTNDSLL
Muscarinic acetylcholine receptor M3 (Homo sapiens), sequence (P20309 whole entry, looked up): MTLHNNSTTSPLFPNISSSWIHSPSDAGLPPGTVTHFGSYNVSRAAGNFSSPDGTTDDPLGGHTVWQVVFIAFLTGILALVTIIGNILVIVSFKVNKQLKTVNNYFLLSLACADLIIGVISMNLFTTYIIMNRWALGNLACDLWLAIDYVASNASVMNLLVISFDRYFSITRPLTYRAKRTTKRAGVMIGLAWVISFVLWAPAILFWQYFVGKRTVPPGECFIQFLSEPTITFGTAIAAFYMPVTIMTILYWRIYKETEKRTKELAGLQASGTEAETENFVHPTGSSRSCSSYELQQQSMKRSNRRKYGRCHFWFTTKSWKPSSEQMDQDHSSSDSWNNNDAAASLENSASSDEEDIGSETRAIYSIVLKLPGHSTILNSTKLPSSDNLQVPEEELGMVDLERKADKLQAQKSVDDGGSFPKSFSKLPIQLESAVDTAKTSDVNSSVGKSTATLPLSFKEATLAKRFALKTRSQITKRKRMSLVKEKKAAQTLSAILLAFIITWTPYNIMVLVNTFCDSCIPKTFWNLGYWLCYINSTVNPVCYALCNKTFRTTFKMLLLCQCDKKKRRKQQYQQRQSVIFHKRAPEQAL
D(3) dopamine receptor (Homo sapiens), sequence (P35462 whole entry): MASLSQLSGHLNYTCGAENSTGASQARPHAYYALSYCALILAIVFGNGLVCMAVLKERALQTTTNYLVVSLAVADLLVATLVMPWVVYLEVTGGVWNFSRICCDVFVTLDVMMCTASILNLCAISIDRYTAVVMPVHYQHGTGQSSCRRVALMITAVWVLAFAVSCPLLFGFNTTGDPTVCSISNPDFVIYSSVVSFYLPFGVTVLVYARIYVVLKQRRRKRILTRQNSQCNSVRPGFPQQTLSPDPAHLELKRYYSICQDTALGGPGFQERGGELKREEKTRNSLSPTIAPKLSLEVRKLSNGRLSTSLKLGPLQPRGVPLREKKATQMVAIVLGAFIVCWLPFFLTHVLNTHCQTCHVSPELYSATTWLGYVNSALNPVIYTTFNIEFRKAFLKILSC
5-hydroxytryptamine receptor 4 (Homo sapiens), sequence (Q13639 whole entry): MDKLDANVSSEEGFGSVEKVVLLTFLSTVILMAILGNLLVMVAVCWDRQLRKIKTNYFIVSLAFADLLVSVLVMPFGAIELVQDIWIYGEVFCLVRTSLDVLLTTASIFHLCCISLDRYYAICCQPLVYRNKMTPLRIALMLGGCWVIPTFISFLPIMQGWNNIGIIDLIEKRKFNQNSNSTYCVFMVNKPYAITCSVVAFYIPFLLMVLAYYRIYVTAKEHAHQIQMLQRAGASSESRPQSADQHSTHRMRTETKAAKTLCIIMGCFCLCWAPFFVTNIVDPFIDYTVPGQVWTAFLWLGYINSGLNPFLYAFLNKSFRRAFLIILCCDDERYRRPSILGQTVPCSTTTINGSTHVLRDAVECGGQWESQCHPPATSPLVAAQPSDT

Row | Emax [1] [%] | EC50 [2] [nM] | microsomal CLint [3] [µL/min/mg] | logD [4] | Activity [5] [%] | Activity [6] [%] | Structure (SMILES) | also measured
1 | 66 | 493 | < 7 | 1 |  |  | Cn1c(COc2cccc(Cl)c2)nc(N2CCNCC2)cc1=O | 
2 | 49 | 487 |  | 1.3 |  |  | Cn1c(COc2cccc(C(F)(F)F)c2)nc(N2CCNCC2)cc1=O | 
3 | 50 | 21 | 30 | 1.9 | 16 | < 5 | CCn1c(CCc2ccccc2Cl)nc(N2CCNCC2)cc1=O | efflux ratio (MDR1 (human)): 4.3
4 | 60 | 228 | < 7 | 0.8 |  |  | Cc1ccccc1OCc1nc(N2CCNCC2)cc(=O)n1C | 
5 | 59 | 26 | 18 | 1.4 | 50 | < 5 | Cc1ccccc1CCc1nc(N2CCNC[C@H]2C)cc(=O)n1C | efflux ratio (MDR1 (human)): 3.5
6 | 61 | 73 | 11 | 0.8 |  |  | Cn1c(COc2ccccc2Cl)nc(N2CCNCC2)cc1=O | 
7 | 63 | 319 | < 7 | 0.3 |  |  | Cn1c(COc2cccc(C#N)c2)nc(N2CCNCC2)cc1=O | 
8 | 77 | 1020 | 26 | 0.7 | 44 | 57 | Cc1cc(=O)n(CCCOc2ccccc2)c(N2CCNCC2)n1 | efflux ratio (MDR1 (human)): 1.6
9 | 59 | 26 | < 10 | 1.6 | 76 | 13 | C[C@@H]1CNCCN1c1cc(=O)n(C)c(CCc2cccc(Cl)c2)n1 | efflux ratio (MDR1 (human)): 3.7
10 | 59 | 64 | 29 | 1.8 | 45 | 6 | C[C@@H]1CNCCN1c1cc(=O)n(C)c(CCc2ccccc2C(F)(F)F)n1 | 
11 | 46 | 103 | < 7 | 1.4 |  |  | CCn1c(COc2cc(F)ccc2Cl)nc(N2CCNCC2)cc1=O | 
12 | 92 | 77 |  | 0.45 | 39 | 35 | Cc1cc(=O)n(CCCOc2ccccc2F)c(N2CCNCC2)n1 | 
13 | 84 | 163 | 16 | 0.9 |  |  | Cc1cc(=O)n(CCCOc2ccccc2)c(N2CCNC[C@H]2C)n1 | 
14 | 46 | 21 | 24 | 1.6 | 27 | < 5 | C[C@@H]1CNCCN1c1cc(=O)n(C)c(CCc2ccccc2Cl)n1 | efflux ratio (MDR1 (human)): 3.1
15 | 86 | 262 |  | 1.2 |  |  | Cc1cc(=O)n(CCCOc2cccc(Cl)c2)c(N2CCNCC2)n1 | 
16 | 84 | 160 | < 7 | 1.5 |  |  | Cc1ccc(Cl)cc1OCc1nc(N2CCNCC2)cc(=O)n1C | 
17 | 77 | 112 | < 7 | 0.4 |  |  | CCn1c(COc2cccc(C#N)c2)nc(N2CCNCC2)cc1=O | 
18 | 72 | 30 | 14 | 1.4 |  |  | Cn1c(COc2ccccc2C(F)(F)F)nc(N2CCNCC2)cc1=O | 
19 | 50 | 262 | < 7 | 1 | 58 | < 5 | C[C@@H]1CNCCN1c1cc(=O)n(C)c(CCc2ccccc2)n1 | 
20 |  |  |  |  |  |  | C[C@@H]1CNCCN1c1cc(=O)n(C)c(COc2ccccc2C(F)(F)F)n1 | Activity [7]: > 1 µM; Cp (Canis familiaris [8]): 19 nM; Ratio [9]: 0.34; Ki [10]: > 13000 nM; EC50 [11]: > 1500 nM; Activity (Canis familiaris [12]): 20%; Activity [13]: > 1 µM; Activity [14]: > 1 µM; Activity [15]: 480 nM; EC50 [16]: > 10000 nM; Activity [17]: > 1 µM; Activity [18]: 210 nM
21 | 59 | 96 | < 7 | 1.2 | 57 | < 5 | Cn1c(CCc2cccc(Cl)c2)nc(N2CCNCC2)cc1=O | efflux ratio (MDR1 (human)): 4
22 | 91 | 899 |  |  |  |  | Cc1cc(=O)n(CCCOc2ccc(Cl)cc2)c(N2CCNCC2)n1 | 
23 | 83 | 56 | 27 | 1 | 58 | 46 | Cc1cc(=O)n(CCCOc2ccccc2Cl)c(N2CCNCC2)n1 | 
24 | 48 | 361 | < 7 | 1 |  |  | Cn1c(COc2cc(F)ccc2Cl)nc(N2CCNCC2)cc1=O | 
25 | 84 | 46 | < 7 | 1 |  |  | Cc1ccc(F)cc1OCc1nc(N2CCNCC2)cc(=O)n1C | 
26 | 43 | 275 | < 7 | 0.6 | 13 | < 5 | Cn1c(CCc2ccccc2)nc(N2CCNCC2)cc1=O | efflux ratio (MDR1 (human)): 3.4

Row | Structure (SMILES) | Emax [1] [%] | EC50 [2] [nM] | microsomal CLint [3] [µL/min/mg] | logD [4] | Activity [5] [%] | Activity [6] [%] | also measured
27 | Cn1c(COc2ccc(Cl)cc2)nc(N2CCNCC2)cc1=O |  | > 10000 | < 7 | 0.8 |  |  | 
28 | Cc1cc(=O)n(CCCOCc2ccccc2)c(N2CCNCC2)n1 |  | > 10000 |  |  |  |  | 
29 | C[C@@H]1CNCCN1c1ccc(=O)n(CCOc2ccccc2C(F)(F)F)n1 | 45 | 47 | 15 | 1.4 | 50 | < 10 | efflux ratio (MDR1 (human)): 3.4
30 | Cc1cc(=O)n(CCCOc2ccc(F)cc2)c(N2CCNCC2)n1 |  | > 10000 |  | 0.7 |  |  | 
31 | Cn1c(N2CCNCC2)nc(CCc2cccc(Cl)c2)cc1=O |  | > 10000 | < 7 | 1.3 |  |  | 
32 | Cc1cc(=O)n(CCCc2ccccc2)c(N2CCNCC2)n1 |  | > 10000 |  |  |  |  | 
33 | Cn1c(COc2ccc(C(F)(F)F)cc2)nc(N2CCNCC2)cc1=O |  | > 10000 | 8 | 1.1 |  |  | 
34 | Cc1cc(=O)n(CCCOc2cccc(F)c2)c(N2CCNCC2)n1 |  | > 10000 |  | 0.8 |  |  | 
